# Bioassay records: PubChem, several laboratories
# Sampled rows, rich in hits. Any-hit rate of the full collection: about 3.2%.
# Bim-Mcl-1 – inhibitors of Bim-Mcl-1 interaction, human | Q07820 | Bead-based flow cytometry, Bim peptide-Mcl-1 binding | inhibition, % at 10 µM | actives 0.1% (n = 190,000) | AID 1009; in the data active means inhibition above about 40%;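 further: 0% = no compound tracer wells and 100% = peptide blocker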
# Target sequence (Q07820 whole entry, looked up): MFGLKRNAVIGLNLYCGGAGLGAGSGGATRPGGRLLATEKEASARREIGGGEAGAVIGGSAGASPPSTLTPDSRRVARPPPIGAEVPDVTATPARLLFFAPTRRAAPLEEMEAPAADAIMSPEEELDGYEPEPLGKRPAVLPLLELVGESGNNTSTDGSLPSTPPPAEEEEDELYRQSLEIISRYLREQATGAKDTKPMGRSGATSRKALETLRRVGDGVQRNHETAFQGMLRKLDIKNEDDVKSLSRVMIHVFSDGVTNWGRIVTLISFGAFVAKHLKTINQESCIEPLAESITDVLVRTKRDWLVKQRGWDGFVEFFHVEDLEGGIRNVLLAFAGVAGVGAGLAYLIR
# Mcl1-Bid inh – disrupts binding of human Mcl-1 to Bid peptide; TR-FRET Mcl-1/Bid-Dy647 peptide binding, 1536-well; Q07820; actives 0.97% (n = 220,000); AID 1021; inhibition, % at 21.7 µM;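 active means compounds that cut the binding signal by more than half at the single screening dose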;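 further: His-tagged Mcl-1 with europium anti-His antibody binding Bid BH3 peptide; 0% = Mcl-1 plus peptide wells and 100% = peptide-only wells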
# Calb biofilm kill – mixtures killing C. albicans biofilm; inhibition, % at 7.6 µM; actives 0.02% (n = 120,000); C. albicans biofilm persisters + clotrimazole, fluorescence viability; primary screen in compound mixtures of four per well;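 further: compounds exposed to preformed 24 h biofilms for 48 h; 0% = untreated biofilm control and 100% = clotrimazole plus chlorhexidine kill blank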
#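 Test system: C. albicans biofilms. Buffer or medium: RPMI/MOPS medium, pH 7.0. Timing: 48 h compound exposure at 37 °C. Technique: Alamar Blue fluorescence. Evaluation: percent inhibition of biofilm viability.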
# Hck-Nef inh – blocks Nef-activated human Hck kinase. P08631. Recombinant Hck-YEEI plus Nef, Z-Lyte FRET kinase assay. inhibition, % at 20 µM. actives 0.68% (n = 220,000). AID 463187;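 active means Hck-Nef kinase inhibition above about 50%, limit read from the data; inactive means inhibition below that limit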;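 further: 0% = DMSO with Hck plus Nef and 100% = Hck alone without Nef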
# Mcl1-Noxa inh – disrupts binding of human Mcl-1 to Noxa peptide. Q07820. TR-FRET Mcl-1/Noxa peptide binding, 2 h. inhibition, % at 21.7 µM. actives 1.5% (n = 220,000);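 active means compounds that cut the protein-peptide binding signal by more than 50% relative to plate controls in a single-dose test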;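 further: His-tagged Mcl-1 with rhodamine Noxa BH3 peptide and terbium anti-His antibody; 0% = Mcl-1 plus Noxa peptide wells and 100% = peptide-only wells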
# 14-3-3 Bad inh – disrupts binding of bovine 14-3-3 zeta to phospho-Bad peptide | AID 781 | P63103 | inhibition, % at 21.7 µM | TR-FRET 14-3-3zeta/Dy647-pBad peptide displacement, 1 h | actives 0.71% (n = 220,000);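 active means inhibition above about 70%, limit read from the data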;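 further: 0% = full 14-3-3 plus peptide FRET controls and 100% = background without 14-3-3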
# Target sequence (P63103 whole entry, looked up): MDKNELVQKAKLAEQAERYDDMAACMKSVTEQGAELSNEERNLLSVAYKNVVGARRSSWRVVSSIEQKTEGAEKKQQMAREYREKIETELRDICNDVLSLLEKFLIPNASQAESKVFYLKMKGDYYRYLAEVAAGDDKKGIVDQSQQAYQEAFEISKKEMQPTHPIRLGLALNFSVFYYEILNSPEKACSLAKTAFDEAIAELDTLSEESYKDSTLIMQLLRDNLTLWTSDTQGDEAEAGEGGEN
# The depositor's hits bear a star; . = not tested or not shown; ! = not confirmed by another sample; [ ] = remark or other dose.
SMILES,Bim-Mcl-1,Mcl1-Bid inh,Calb biofilm kill,Hck-Nef inh,Mcl1-Noxa inh,14-3-3 Bad inh
COc1cc(/C=N/NC(=O)c2cc(-c3c(C)nn(-c4ccccc4)c3C)n[nH]2)ccc1O,0.0,-21.4,2.1,43.2,28.0,-8.0
O=C(Nc1ccccn1)c1cc2cc([N+](=O)[O-])ccc2s1,0.0,8.3,8.8,20.1,35.7,46.6
O=C(O)c1cc(-c2ccco2)nc2ccc(Br)cc12,4.0,26.3,6.0,14.2,83.9*!,1.9
O=C(COc1cccc2cccnc12)N/N=C/c1ccccc1O,.,-8.4,21.4,3.6,-3.1,7.9
CN(C(=O)c1coc(=O)c2ccccc12)c1ccccc1Cl,-2.0,-6.0,7.8,0.3,2.3,4.6
Cc1sc2nc(SCc3nc(-c4ccccc4)no3)n(-c3ccccc3)c(=O)c2c1C,-2.0,21.3,9.3,1.4,30.6,11.4
COc1ccc(NC2c3ccccc3C(=O)N2c2ccccn2)cc1 (stereo not drawn),.,-44.4,19.4,17.2,10.1,1.1
NC(=O)c1ccsc1NC(=O)CSc1nnc(Nc2ccccc2)s1,0.0,-36.8,16.4,-2.8,68.7*,6.7
Cc1ccc2nc(NC(=O)c3ccc(-c4nc5ccccc5s4)s3)sc2c1,0.0,78.7*,14.4,7.0,51.7*,82.7*[fluorescence artefact?]
Cc1cc(F)c(F)c(C(=O)N2C(C)CCCC2C)c1Cl (stereo not drawn),-2.0,-2.2,19.1,-0.5,-1.3,-7.2
CCC(C)[C@H](NC(=O)N1CCCCCC1)C(=O)OC (stereo partly drawn),.,-13.1,8.4,13.7,-2.5,-2.8
CN(C)CC(O)CN(c1ccccc1)c1ccccc1 (stereo not drawn),.,98.0*,14.4,15.9,8.4,-0.3
CCOC(=O)C1CCN(CC(=O)Nc2c(C(=O)OC)[nH]c3cccc(Cl)c23)CC1,0.0,99.3*,.,0.2,3.7,2.8
O=C(N/N=C/C1=C(N2CCOCC2)C(=C\c2ccccc2)/CC1)Nc1ccccc1,-11.0,-15.9,13.1,2.7,-19.0,5.0
CC[N+](CC)(CC=C(C)C)CC(=O)OC,-3.0,-28.2,28.7,23.7,0.5,-13.4
COC(=O)c1cc(OC)c(OC)cc1NCC(=O)Nc1ccc(OC)c(OC)c1,-2.0,-69.2,-5.6,6.7,-3.6,-4.8
Cc1cc(=O)oc2cc(OC(=O)CCN3C(=O)c4ccccc4C3=O)ccc12,-2.0,-3.5,.,17.9,15.1,-0.7
Cn1cc(Cl)c(C(=O)Nc2nc3ccc(Cl)cc3s2)n1,0.0,-10.0,.,0.6,-23.8,2.3
O=C1CCC/C(=N\NC(=O)COc2ccc(Cl)cc2)C1,0.0,-14.0,16.3,-0.3,15.9,-4.7
NS(=O)(=O)c1ccc(C(=O)Nc2ccc(-c3nc4cccnc4s3)cc2)cc1,.,52.1*,-8.6,23.2,48.7,8.4
CCC(CC)C(=O)Nc1cccc(S(=O)(=O)c2cccc(NC(=O)C(CC)CC)c2)c1,44.0*,-14.9,.,2.8,2.4,2.8
CC12CCC(C(=O)N/N=C/c3ccc(O)cc3O)(OC1=O)C2(C)C (stereo not drawn),.,-97.7,30.5,20.3,-10.1,-20.8
CCCN1Cc2cccc(C(=O)Nc3ccc(-c4nc5ccccc5[nH]4)cc3)c2C1=O,-6.0,-9.0,8.8,2.2,4.1,-11.4
COc1cc(C)c(Cl)cc1S(=O)(=O)N(C)C,4.0,4.8,.,2.3,0.3,-4.9
Cc1c(O)c(CN(C)C)cc2c1oc(=O)c1ccccc12,.,-102.8,30.5,5.3,5.7,-0.8
SMILES,Bim-Mcl-1,Mcl1-Bid inh,Calb biofilm kill,Hck-Nef inh,Mcl1-Noxa inh,14-3-3 Bad inh
CCC(CC)C(=O)Nc1cccc(C(=O)Nc2ccc(S(N)(=O)=O)cc2)c1,0.0,-39.0,9.2,15.9,-1.0,-2.0
CCOC(=O)c1nc(C)sc1-c1ccnn1S(=O)(=O)c1ccccc1C(F)(F)F,.,-13.3,8.2,16.2,-3.9,-1.5
CN(C)S(=O)(=O)N1CCN(S(=O)(=O)N2CCOCC2)CC1,-1.0,-0.1,7.1,56.8*,1.4,1.1
CN1CCN(CCCNC(=O)Cn2ncc3c4ccccc4n(C)c3c2=O)CC1,-1.0,-6.2,.,6.9,9.8,1.7
COc1ccc(N(CC(=O)NCc2ccc3c(c2)OCO3)C(=O)CCC(=O)Nc2ccccn2)cc1,-7.0,-51.8,25.2,15.7,7.5,-12.9
CC(C)N(C(=O)CSc1nnnn1-c1ccc2c(c1)OCO2)C(C)C,-3.0,65.0*,18.3,28.5,-0.9,-11.2
S=C1NC[C@H](Cc2cccc3ccccc23)N1CC1CCCCC1,.,-54.0,18.7,19.0,16.1,-3.0
O=C(C(=S)N1CCOCC1)c1c[nH]c2ccccc12,-7.0,-30.2,12.2,-1.1,-0.4,9.3
O=C(Cn1nnc(-c2ccccc2)n1)NCc1ccco1,-2.0,-10.0,.,-1.1,18.6,-3.2
Cc1ccccc1-c1oc(C)c(C)[n+]1[O-],-4.0,-13.8,13.6,22.1,33.1,9.6
O=C1/C(=C/c2ccc([N+](=O)[O-])cc2)C=C(c2ccccc2)N1c1ccc(O)cc1,-3.0,5.6,.,-2.5,60.0*,-2.1
C=CCc1ccccc1OCCNCCCOC,0.0,84.3*,-2.3,2.5,18.3,29.8
COCCN(C(=O)C1CCC1)c1nnc(-c2cccnc2)s1,0.0,-11.6,.,0.8,13.5,-0.2
COc1cc(OC)cc(-c2n[nH]c(=S)n2-c2ccc3c(c2)OCCO3)c1,-5.0,-28.6,17.9,-13.3,50.9*,-2.5
COc1ccc2cc3c(N)nn(C(=O)c4ccc(Cl)c([N+](=O)[O-])c4)c3nc2c1,8.0,54.1*,8.6,5.4,16.9,73.8*[fluorescence artefact?]
CCc1cccc(NC(=O)c2ccc3c(=O)n4c(nc3c2)CCCCC4)c1,.,21.2,15.1,16.6,9.1,6.6
O=c1c2cnn(-c3ccccc3)c2nc(-c2cccs2)n1-c1cccc(Cl)c1,22.0,79.3*,7.3,-0.9,14.6,52.5
COc1ccc(Nc2nc(N)c([N+](=O)[O-])c(NCc3ccccc3)n2)cc1,.,29.4,24.5,-1.4,51.2*,-5.4
COc1cccc(-n2c(SCc3ccccn3)nc3c(c2=O)SCC3)c1,-2.0,82.1*,4.4,24.5,13.5,-13.1
Cc1ccc(NC(=O)CCn2cccc2)cc1C,-2.0,59.9*,.,0.7,12.9,-9.6
COc1ccc(/C(N)=N/O)c(OC)c1,0.0,-43.5,13.3,-18.0,5.4,-1.4
Oc1ccc(-c2nnc(Nc3cccc(O)c3)c3ccccc23)cc1,.,-2.5,2.1,20.1,60.5*,2.8
